Measurements reported in ChEMBL document CHEMBL4725463, “Vinyl Sulfone-Based Inhibitors of Nonstructural Protein 2 Block the Replication of Venezuelan Equine Encephalitis Virus” (ACS Med Chem Lett, 2020).

Key:
[1] = target: Polyprotein P1234 (Venezuelan equine encephalitis virus) (UniProt P27282); assay: Inhibition of recombinant VEEV nsP2 expressed in Escherichia coli BL21(DE3) using V12 as substrate at 0.9 uM after 24 hrs by discontinuous gel assay relative to control
Summary of the method: (§1)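 Recombinant tag-free VEEV nsP2 (1 μM) was incubated with the V12 CFP-YFP FRET substrate (10 μM) and compound in 50 mM HEPES pH 7.4 for 24 h at room temperature. Compound was tested at 3.6 to 0.03 μM in 2-fold steps. Uncut and cleaved V12 were resolved on gel, and percentage inhibition was estimated at 0.9 μM.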

[2] = Selectivity index, ratio of CC50 for cytotoxicity against mouse Neuro-2a cells to EC50 for antiviral activity against Venezuelan equine encephalitis virus TC-83 infected in mouse Neuro-2a cells; assay type: toxicity, cell-based; settings: read-out: Ratio CC50/EC50
[3] = test system: Venezuelan equine encephalitis virus; assay: Antiviral activity against Venezuelan equine encephalitis virus TC-83 infected in mouse cortical neurons at MOI of 0.04 after 20 hrs by immunostaining based confocal microscopic analysis; assay type: functional, organism-based, Cortical neuron; settings: strain TC-83, Cortical neurone
[4] = target: Polyprotein P1234 (Venezuelan equine encephalitis virus) (UniProt P27282); assay: Inhibition of recombinant VEEV nsP2 expressed in Escherichia coli BL21(DE3) using V12 as substrate at 20 uM after 24 hrs by discontinuous gel assay relative to control
Summary of the method: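 VEEV nsP2 (1 μM) was exposed to compound at 20 μM in the presence of 10 μM V12 CFP-YFP FRET substrate. Protease inactivation was judged by cleavage of V12.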

[5] = target: Polyprotein P1234 (Venezuelan equine encephalitis virus) (UniProt P27282); assay: Inhibition of recombinant VEEV nsP2 expressed in Escherichia coli BL21(DE3) using V12 as substrate after 24 hrs by discontinuous gel assay; summary of the method: as §1
[6] = Cytotoxicity against human SK-N-BE(2)-M17 cells; assay type: cell-based
[7] = Selectivity index, ratio of CC50 for cytotoxicity against mouse cortical neurons to EC50 for antiviral activity against Venezuelan equine encephalitis virus TC-83 infected in mouse cortical neurons; assay type: toxicity; settings: read-out: Ratio CC50/EC50
[8] = test system: Venezuelan equine encephalitis virus; assay: Antiviral activity against Venezuelan equine encephalitis virus TC-83 infected in human BE(2)-M17 cells pretreated with compound for 2 hrs followed by viral infection at MOI of 1.2 and measured after 7 hrs by immunostaining based confocal microscopic analysis; assay type: functional, organism-based; settings: strain TC-83, SK-N-BE(2)-M17
[9] = Cytotoxicity against mouse cortical neurons; assay type: cell-based, Cortical neurone
[10] = test system: Venezuelan equine encephalitis virus; assay: Antiviral activity against Venezuelan equine encephalitis virus TC-83 infected in mouse Neuro-2a cells pretreated with compound for 2 hrs followed by viral infection at MOI of 3.5 and measured after 7 hrs by immunostaining based confocal microscopic analysis; assay type: functional, organism-based; settings: strain TC-83, N2a
[11] = Selectivity index, ratio of CC50 for cytotoxicity against human BE(2)-M17 cells to EC50 for antiviral activity against Venezuelan equine encephalitis virus TC-83 infected in human BE(2)-M17 cells; assay type: toxicity, cell-based; settings: read-out: Ratio CC50/EC50
[12] = Cytotoxicity against mouse N2a cells; assay type: cell-based
[13] = Selectivity index, ratio of CC50 for cytotoxicity against human HeLa cells to EC50 for antiviral activity against Venezuelan equine encephalitis virus Trinidad infected in HeLa cells; assay type: toxicity, cell-based; settings: read-out: Ratio CC50/EC50
[14] = Cytotoxicity against green monkey Vero cells; assay type: cell-based; settings: chlorocebus sabaeus
[15] = test system: Venezuelan equine encephalitis virus; assay: Antiviral activity against Venezuelan equine encephalitis virus Trinidad infected in Vero cells at MOI of 0.01 after 20 hrs by immunostaining based confocal microscopic analysis; assay type: functional, organism-based
[16] = Selectivity index, ratio of CC50 for cytotoxicity against african green monkey Vero cells to EC50 for antiviral activity against Venezuelan equine encephalitis virus Trinidad infected in Vero cells; assay type: toxicity, cell-based; settings: read-out: Ratio CC50/EC50
[17] = test system: Venezuelan equine encephalitis virus; assay: Antiviral activity against Venezuelan equine encephalitis virus Trinidad infected in HeLa cells at MOI of 0.1 after 20 hrs by immunostaining based confocal microscopic analysis; assay type: functional, organism-based
[18] = Cytotoxicity against green monkey Vero C1008 cells; assay type: cell-based; settings: chlorocebus sabaeus
[19] = test system: Venezuelan equine encephalitis virus; assay: Antiviral activity against Venezuelan equine encephalitis virus IC-SH3 infected in VeroE6 cells pretreated with compound for 2 hrs followed by viral infection at MOI of 0.01 and measured after 20 hrs by immunostaining based confocal microscopic analysis; assay type: functional, organism-based; settings: IC-SH3, Vero C1008
[20] = test system: Venezuelan equine encephalitis virus; assay: Antiviral activity against Venezuelan equine encephalitis virus IC-SH3 infected in HeLa cells pretreated with compound for 2 hrs followed by viral infection at MOI of 0.1 and measured after 20 hrs by immunostaining based confocal microscopic analysis; assay type: functional, organism-based
[21] = Cytotoxicity against human HeLa cells; assay type: cell-based
[22] = Selectivity ratio of CC50 for cytotoxicity against human HeLa cells to EC50 for antiviral activity against Venezuelan equine encephalitis virus IC-SH3 infected in HeLa cells; assay type: toxicity, cell-based; settings: read-out: Ratio CC50/EC50
[23] = Selectivity ratio of CC50 for cytotoxicity against green monkey VeroE6 cells to EC50 for antiviral activity against Venezuelan equine encephalitis virus IC-SH3 infected in VeroE6 cells; assay type: toxicity, cell-based; settings: read-out: Ratio CC50/EC50

Sequence of Polyprotein P1234 (Venezuelan equine encephalitis virus) (P27282 whole entry): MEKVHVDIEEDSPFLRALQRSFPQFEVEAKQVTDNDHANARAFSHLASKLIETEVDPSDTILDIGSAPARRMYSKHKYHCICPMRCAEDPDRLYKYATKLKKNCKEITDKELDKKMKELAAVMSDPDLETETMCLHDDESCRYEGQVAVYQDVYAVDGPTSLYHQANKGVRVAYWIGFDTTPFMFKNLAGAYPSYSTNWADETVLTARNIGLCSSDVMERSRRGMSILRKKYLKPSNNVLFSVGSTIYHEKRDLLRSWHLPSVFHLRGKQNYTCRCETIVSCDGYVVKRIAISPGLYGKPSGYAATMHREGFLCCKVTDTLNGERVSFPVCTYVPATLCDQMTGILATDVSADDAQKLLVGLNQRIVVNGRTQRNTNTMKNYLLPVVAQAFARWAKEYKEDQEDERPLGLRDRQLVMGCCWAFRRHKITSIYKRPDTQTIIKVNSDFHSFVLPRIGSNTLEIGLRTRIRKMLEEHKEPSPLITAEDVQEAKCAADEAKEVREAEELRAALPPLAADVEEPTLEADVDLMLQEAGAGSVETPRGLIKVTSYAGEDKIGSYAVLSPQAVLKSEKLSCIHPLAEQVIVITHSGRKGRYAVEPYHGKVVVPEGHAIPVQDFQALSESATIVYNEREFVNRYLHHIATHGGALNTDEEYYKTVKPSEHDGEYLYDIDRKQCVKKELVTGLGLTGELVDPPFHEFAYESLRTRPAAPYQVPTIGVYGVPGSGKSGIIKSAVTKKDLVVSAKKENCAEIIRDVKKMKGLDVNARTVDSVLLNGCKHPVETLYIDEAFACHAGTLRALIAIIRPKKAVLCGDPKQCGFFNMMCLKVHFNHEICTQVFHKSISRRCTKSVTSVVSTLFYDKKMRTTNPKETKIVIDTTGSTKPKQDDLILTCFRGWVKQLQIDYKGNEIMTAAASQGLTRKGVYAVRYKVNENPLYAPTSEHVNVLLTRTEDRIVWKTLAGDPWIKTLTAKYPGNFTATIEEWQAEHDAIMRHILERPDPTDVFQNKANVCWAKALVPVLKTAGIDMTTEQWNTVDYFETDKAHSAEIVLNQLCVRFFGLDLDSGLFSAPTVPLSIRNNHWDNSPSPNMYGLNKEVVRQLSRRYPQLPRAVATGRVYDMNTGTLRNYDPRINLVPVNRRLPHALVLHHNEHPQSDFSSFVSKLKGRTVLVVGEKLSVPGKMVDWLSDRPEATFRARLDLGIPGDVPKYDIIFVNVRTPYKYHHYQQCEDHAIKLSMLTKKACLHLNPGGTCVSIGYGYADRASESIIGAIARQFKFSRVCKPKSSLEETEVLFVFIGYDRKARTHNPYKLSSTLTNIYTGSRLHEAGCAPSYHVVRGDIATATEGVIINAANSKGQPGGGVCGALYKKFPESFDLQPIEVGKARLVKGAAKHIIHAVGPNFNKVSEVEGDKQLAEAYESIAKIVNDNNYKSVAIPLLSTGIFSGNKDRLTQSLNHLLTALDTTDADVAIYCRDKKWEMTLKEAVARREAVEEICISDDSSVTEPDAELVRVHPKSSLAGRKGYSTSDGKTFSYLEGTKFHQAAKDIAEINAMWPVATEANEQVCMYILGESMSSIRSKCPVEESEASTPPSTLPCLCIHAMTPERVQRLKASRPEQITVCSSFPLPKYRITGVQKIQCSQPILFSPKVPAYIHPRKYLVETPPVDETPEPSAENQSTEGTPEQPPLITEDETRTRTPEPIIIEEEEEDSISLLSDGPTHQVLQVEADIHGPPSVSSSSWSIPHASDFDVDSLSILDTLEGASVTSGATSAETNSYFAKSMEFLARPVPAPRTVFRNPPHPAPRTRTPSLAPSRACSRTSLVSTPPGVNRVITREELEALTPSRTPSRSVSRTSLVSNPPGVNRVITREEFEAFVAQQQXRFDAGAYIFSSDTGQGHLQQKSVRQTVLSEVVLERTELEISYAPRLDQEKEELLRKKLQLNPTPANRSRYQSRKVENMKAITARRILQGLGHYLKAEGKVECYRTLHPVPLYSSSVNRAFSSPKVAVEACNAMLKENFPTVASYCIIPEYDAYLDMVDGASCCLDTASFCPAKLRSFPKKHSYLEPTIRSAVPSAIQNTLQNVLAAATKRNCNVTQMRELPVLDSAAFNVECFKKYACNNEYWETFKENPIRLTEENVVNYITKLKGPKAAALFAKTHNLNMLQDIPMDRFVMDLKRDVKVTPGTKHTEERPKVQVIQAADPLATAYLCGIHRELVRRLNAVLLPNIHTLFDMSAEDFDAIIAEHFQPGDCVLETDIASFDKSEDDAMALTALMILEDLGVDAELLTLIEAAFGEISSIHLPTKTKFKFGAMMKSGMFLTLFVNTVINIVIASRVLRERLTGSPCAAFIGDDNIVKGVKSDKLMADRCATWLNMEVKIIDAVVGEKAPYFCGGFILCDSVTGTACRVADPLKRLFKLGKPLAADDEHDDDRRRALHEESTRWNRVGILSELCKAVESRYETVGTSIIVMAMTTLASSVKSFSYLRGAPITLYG

Row | SMILES | selectivity ratio [2] | CC50 [6] [µM] | EC50 [8] [µM] | EC50 [10] [µM] | selectivity ratio [11] | CC50 [12] [µM] | CC50 [18] [µM] | EC50 [19] [µM] | EC50 [20] [µM] | CC50 [21] [µM] | further results
1 | CC1=CC(C)(C)Nc2c(C(=O)N[C@@H](C)/C=C/S(C)(=O)=O)cccc21 | > 7.3 | > 25 | 4.5 | 3.4 | > 5 | > 25 |  |  |  |  | inhibition [1]: 59%; EC50 [3]: 2.7 µM; inhibition [4]: 100%; inhibition [5]: Dose-dependent effect; selectivity ratio [7]: > 9.7; CC50 [9]: > 25 µM
2 | C[C@@H]1CC(C)(C)Nc2c(C(=O)N[C@@H](C)/C=C/S(C)(=O)=O)cccc21 | > 7 | > 25 | 3.3 | 3.7 | > 7.5 | > 25 |  |  |  |  | inhibition [1]: 71%; inhibition [4]: 100%; inhibition [5]: Dose-dependent effect
3 | CC1=CC(C)(C)Nc2c(C(=O)NC/C=C/S(C)(=O)=O)cccc21 | > 5 | 19.6 | 2 | 5 | > 9 | 27 |  |  |  |  | EC50 [3]: 6 µM; selectivity ratio [13]: > 22; CC50 [14]: 30 µM; EC50 [15]: 5 µM; selectivity ratio [16]: 7; EC50 [17]: 1.4 µM; selectivity ratio [7]: > 4; CC50 [9]: > 25 µM
4 | CN1CCN(C)/C(=N\c2ccc([N+](=O)[O-])cc2C(=O)Nc2ccccc2)C1 | > 125 | > 2.25 | 0.01 | 0.02 | > 250 | > 2.5 |  |  |  |  | 
5 | C[C@@H]1CC(C)(C)Nc2c(C(=O)N[C@H](/C=C/S(C)(=O)=O)Cc3ccccc3)cccc21 | > 4 | > 50 | 9.3 | 13 | > 5.4 | > 50 |  |  |  |  | 
6 | COC(=O)CCCNC(=O)c1cccc2c1NCCC2 |  |  |  |  |  |  | > 30 | > 30 | > 30 | > 30 | 
7 | O=C(N[C@H](/C=C/S(=O)(=O)c1ccccc1)Cc1ccccc1)c1cccc2cccnc12 | > 2 | 16 | 17 | 19 | 1 | 46 |  |  |  |  | 
8 | CC1=CC(C)(C)Nc2c(C(=O)N[C@H](/C=C/S(C)(=O)=O)Cc3ccccc3)cccc21 | > 4 | > 38 | 17 | 13 | > 2 | > 50 |  |  |  |  | 
9 | COC(=O)CCCNC(=O)c1cccc2c1NC(C)(C)C=C2C |  |  |  |  |  |  | > 30 | > 30 | > 30 | > 30 | 
10 | COC(=O)/C=C/CNC(=O)c1cc(C)cc2c1NC(C)(C)C=C2C |  |  |  |  |  |  | > 30 | 8.6 | 8.7 | > 30 | selectivity ratio [22]: > 4; selectivity ratio [23]: > 3.5
11 | COC(=O)CCCNC(=O)c1cc(C)cc2c1NC(C)(C)C=C2C |  |  |  |  |  |  | > 30 | > 30 | > 30 | > 30 | 
12 | COC(=O)/C=C/CNC(=O)c1cccc2c1NC(C)(C)C[C@H]2C | > 1 | 11 | > 25 | 22 |  | > 25 | > 30 | 8.2 | 1.2 | > 30 | selectivity ratio [22]: > 26; selectivity ratio [23]: > 4
13 | C[C@@H]1CC(C)(C)Nc2c(C(=O)NC/C=C/S(C)(=O)=O)cccc21 | > 12 | > 25 | 1.4 | 2 | > 18 | > 25 |  |  |  |  | inhibition [1]: 39%; EC50 [3]: 8 µM; selectivity ratio [13]: > 19; CC50 [14]: 30 µM; inhibition [4]: 100%; EC50 [15]: 2.4 µM; selectivity ratio [16]: > 12; EC50 [17]: 1.6 µM; inhibition [5]: Dose-dependent effect; selectivity ratio [7]: 6; CC50 [9]: 48 µM
14 | COC(=O)CCCNC(=O)c1cccc2c1NC(C)(C)C[C@H]2C |  |  |  |  |  |  | > 30 | > 30 | > 30 | > 30 | 
15 | COC(=O)/C=C/CNC(=O)c1c[nH]c2ccc(Br)cc12 | > 2 | 12 | 3 | 11 | 4 | > 25 |  |  |  |  | 
16 | COC(=O)/C=C/CNC(=O)c1cccc2c1NC(C)(C)C=C2C |  | 18.1 | 4.5 | > 25 | 1.5 |  | 6.7 | 6.5 | 0.6 | > 30 | selectivity ratio [22]: > 55; selectivity ratio [23]: > 5
17 | COC(=O)/C=C/CNC(=O)c1cccc2c1NCCC2 |  |  |  |  |  |  | > 30 | > 30 | 18 | > 30 | selectivity ratio [22]: > 2
